In ChEMBL document CHEMBL5712071, “BET bromodomain protein inhibition is a therapeutic option for medulloblastoma” (Oncotarget, 2013):
Activity calls are given as the source filed them. No cut-off for these calls is given here.

Assays:
[1] = test system: UW228; test: Induction of apoptosis in human UW228 cells assessed as increase in population of cells in G1 phase at 500 nM incubated for 72 hrs by ELISA; assay type: functional, cell-based
[2] = test system: HD-MB03; test: Induction of apoptosis in human HD-MB03 cells assessed as increase in population of cells in G1 phase at 500 nM incubated for 72 hrs by flow cytometry; assay type: functional, cell-based
In short: (§1)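 Cells were cultured with 500 nM JQ1 or DMSO control, trypsinised and washed 3 times in PBS. DNA was stained with propidium iodide for 15 min and DNA content analysed by flow cytometry to give G1 and sub-G1 fractions.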

[3] = test system: Daoy; test: Induction of apoptosis in human Daoy cells assessed as increase in population of cells in sub-G1 phase at 500 nM incubated for 72 hrs by flow cytometry; assay type: functional, cell-based; in short: as §1
[4] = test system: Daoy; test: Induction of apoptosis in human Daoy cells assessed as increase in population of cells in sub-G1 phase at 500 nM incubated for 72 hrs by ELISA; assay type: functional, cell-based
[5] = test system: UW228; test: Antiproliferative activity against human UW228 cells at 500 nM incubated for 72 hrs by BrdU ELISA method; assay type: functional, cell-based
In short: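 Cells seeded in triplicate at 2 × 10^3 per well with 24h adherence, then treated with 500 nM JQ1 or DMSO control for 72h. Proliferation was measured by BrdU incorporation ELISA. Experiments were run independently at least 3 times.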

[6] = test system: D283 Med; test: Induction of apoptosis in human D283 cells assessed as increase in population of cells in sub-G1 phase at 500 nM incubated for 72 hrs by flow cytometry; assay type: functional, cell-based; in short: as §1
[7] = test system: Daoy; test: Anti-proliferative activity against human Daoy cells assessed as reduction in cell viability incubated for 72 hrs by MTT assay; assay type: functional, cell-based
In short: (§2)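 Cells seeded in triplicate at 2 × 10^3 per well and allowed to adhere for 24h. JQ1 was given as serial dilutions in full medium, 1nM-6µM, from a 10 mM DMSO stock. Viability was read by MTT at each time point and IC50 derived from dose-response curves. Culture media were RPMI 1640/10% FCS for HD-MB3 (plus 1% NEAA), ONS-76, Daoy and UW-228, and EMEM/10% FCS for D-283 and D-341.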

[8] = biological target: Bromodomain-containing protein 4 (Homo sapiens) (UniProt O60885); details: HD-MB03, dose 500.0 nM, time 72.0 hrs
[9] = test system: UW228; test: Anti-proliferative activity against human UW228 cells assessed as reduction in cell viability incubated for 72 hrs by MTT assay; assay type: functional, cell-based; details: UW228, 72 h; in short: as §2
[10] = biological target: Bromodomain-containing protein 4 (Homo sapiens) (UniProt O60885); details: HD-MB03, dose 500.0 nM, time 12.0 hrs
[11] = test system: UW228; test: Anti-proliferative activity against human UW228 cells assessed as reduction in cell viability incubated for 120 hrs by MTT assay; assay type: functional, cell-based; details: UW228, 120 h; in short: as §2
[12] = test system: HD-MB03; test: Inhibition of BRD4 female athymic (nu/nu) mouse xenografted with human HD-MB03 cells as reduction in MYC protein expression in tumor at 50 mg/kg, ip administered at 0, 12, 24 and 36 hrs over 2-day course by Western blot analysis; assay type: functional, organism-based
In short: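 Same flank HD-MB3 xenografts in female nu/nu mice. Given 4 i.p. doses of JQ1 50 mg/kg (or DMSO) at 0, 12, 24 and 36h; tumours excised 4h after the last dose and snap-frozen. MYC measured by RT-PCR (mean ± S.D.) or western blot with β-actin loading control, 3 tumours per group.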

[13] = biological target: Bromodomain-containing protein 4 (Homo sapiens) (UniProt O60885); details: D341 cell line, dose 500.0 nM, time 24.0 hrs
[14] = test system: Daoy; test: Induction of apoptosis in human Daoy cells assessed as increase in population of cells in G1 phase at 500 nM incubated for 72 hrs by ELISA; assay type: functional, cell-based
[15] = biological target: Bromodomain-containing protein 4 (Homo sapiens) (UniProt O60885); details: HD-MB03, dose 500.0 nM, time 72.0 hrs; remark: listed apart in the source
[16] = test system: UW228; test: Induction of apoptosis in human UW228 cells assessed as increase in population of cells in G1 phase at 500 nM incubated for 72 hrs by flow cytometry; assay type: functional, cell-based
[17] = test system: HD-MB03; test: Induction of senescence in human HD-MB03 cells assessed as increase in population of cells in G1 phase at 500 nM incubated for 72 hrs by fluorometric SA-beta-gal activity assay; assay type: functional, cell-based
In short: (§3)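 Senescence read as fluorometric SA-β-gal activity. Cells seeded 2 × 10^3 per well in triplicate and allowed 24h to adhere, then exposed to 500 nM JQ1 or DMSO control for 72h. Assayed per kit protocol. Experiments repeated at least 3 times.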

[18] = test system: UW228; test: Induction of senescence in human UW228 cells assessed as increase in population of cells in G1 phase at 500 nM incubated for 72 hrs by fluorometric SA-beta-gal activity assay; assay type: functional, cell-based; in short: as §3
[19] = test system: HD-MB03; test: Antitumor activity against human HD-MB03 cells xenografted in female athymic (nu/nu) mouse assessed as reduction in tumor volume at 50 mg/kg, ip measured form days 4 to 14 days relative to untreated control; assay type: functional, organism-based; details: time 4-14 day
In short: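 Female athymic nu/nu mice, 4 weeks old, received 2 × 10^7 HD-MB3 cells in Matrigel subcutaneously in the left flank. At 150–200 mm3 they were randomised, n=7 per group, to JQ1 50 mg/kg ip daily or vehicle for 28 days or until tumours exceeded 1000 mm3. Calipers were used, with volume = (breadth × length × height)/2. Time to 1000 mm3 was analysed by Kaplan-Meier.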

[20] = test system: D341 cell line; test: Induction of senescence in human D341 cells assessed as increase in population of cells in G1 phase at 500 nM incubated for 72 hrs by fluorometric SA-beta-gal activity assay; assay type: functional, cell-based; in short: as §3
[21] = test system: D283 Med; test: Induction of apoptosis in human D283 cells assessed as increase in population of cells in G1 phase at 500 nM incubated for 72 hrs by flow cytometry; assay type: functional, cell-based; in short: as §1
[22] = biological target: Bromodomain-containing protein 4 (Homo sapiens) (UniProt O60885); details: Daoy, dose 500.0 nM, time 72.0 hrs
[23] = test system: ONS-76; test: Induction of apoptosis in human ONS-76 cells assessed as increase in population of cells in G1 phase at 500 nM incubated for 72 hrs by flow cytometry; assay type: functional, cell-based
[24] = test system: HD-MB03; test: Anti-proliferative activity against human HD-MB03 cells expressing dominant-negative TP53 mutant assessed as reduction in cell viability at 1 to 6000 nM incubated for 72 hrs by MTT assay; assay type: functional, cell-based; details: dose 1-6000 nM
In short: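 HD-MB3 was stably transfected with pMSCV-puro-p53DD and selected in 2 μg/mL puromycin. Cells were seeded in triplicate at 2 × 10^3 per well with 24h adherence, then exposed to serially diluted JQ1 in full medium for 72h. Viability was read by MTT.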

[25] = test system: D283 Med; test: Induction of senescence in human D283 cells assessed as increase in population of cells in G1 phase at 500 nM incubated for 72 hrs by fluorometric SA-beta-gal activity assay; assay type: functional, cell-based; in short: as §3

**Q.** Which results are given for Cc1sc2c(c1C)C(c1ccc(Cl)cc1)=N[C@@H](CC(=O)OC(C)(C)C)c1nnc(C)n1-2?
**A.** Activity [1]: Active; Activity [2]: Active; Activity [3]: Active; Activity [4]: Active; Activity [5]: Active; Activity [6]: Active; IC50 [7]: > 1 µM; inhibition [8]: 10%; IC50 [9]: > 1 µM; inhibition [10]: Active; IC50 [11]: 0.897 µM; inhibition [12]: Active; inhibition [13]: Active; Activity [14]: Active; inhibition [15]: Active; Activity [16]: Active; Activity [17]: Active; Activity [18]: Active; Activity [19]: Active; Activity [20]: Active; Activity [21]: Active; inhibition [22]: Active; Activity [23]: Active; Activity [24]: inactive; Activity [25]: Active
